Counter-ions that a name gives are not always drawn.
Test system: Nrf2 activation in KeratinoSens cells
Assay: KeratinoSens reporter gene assay
Assay type: cell-based
Conditions: 6 h
How it was run: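 KeratinoSens ARE-luciferase cells (passage ≤22) plated at 1.0 × 10^4 per well in triplicate; after 24 h switched to DMEM with 1% FBS, no geneticin. Wortmannin 500 nM added 1 h before test compound at 250 μM; DMF 50 μM as positive control; DMSO ≤0.1%. After 6 h, Alamar Blue (4 h, 37°C), then luciferase read as fold over DMSO. Three independent experiments in triplicate.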

Row | Structure (SMILES) | Nrf2 activation (luciferase induction) (Iso 250 μM, DMF 50 μM) | effect on Iso-induced Nrf2 activation (Wortmannin 500 nM added 1 h before Iso 250 μM)
1 | COC(=O)/C=C/C(=O)OC [DMF, Dimethyl fumarate] | induced Nrf2 activation | –
2 | COC[C@H]1OC(=O)c2coc3c2[C@@]1(C)C1=C(C3=O)[C@@H]2CCC(=O)[C@@]2(C)C[C@H]1OC(C)=O [Wortmannin] | – | partially inhibited
